Laboratory results published in ChEMBL document CHEMBL4270613, “Design, synthesis, biological evaluation and structure-activity relationship of sophoridine derivatives bearing pyrrole or indole scaffold as potential antitumor agents” (Eur J Med Chem, 2018).

System: HepG2
Assay: Antiproliferative activity against human HepG2 cells after 48 hrs by MTT assay
Type: functional, cell-based
Details: HepG2, 48 h
How it was run: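 HepG2 exposed to compounds for 48 h; MTT readout; camptothecin positive control; IC50 calculated; mean ± SD of three independent experiments, each in triplicate.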

Work on `O=C1/C(=C/c2cn(Cc3ccc(OCc4ccc(OC(F)(F)F)cc4)cc3)c3ccccc23)CC[C@@H]2[C@H]3CCCN4CCC[C@H](CN12)[C@@H]34` yielded an IC50 of 6.01 µM.

`O=C1/C(=C/c2cccn2Cc2ccc(Cl)cc2)CC[C@@H]2[C@H]3CCCN4CCC[C@H](CN12)[C@@H]34` gave an IC50 of 13.5 µM.

Work on `COc1ccc(Br)c(Cn2cccc2/C=C2\CC[C@@H]3[C@H]4CCCN5CCC[C@H](CN3C2=O)[C@@H]45)c1` yielded an IC50 of 9.66 µM.

In the case of `O=C1/C(=C/c2cccn2Cc2cccc(Cl)c2)CC[C@@H]2[C@H]3CCCN4CCC[C@H](CN12)[C@@H]34`, the IC50 is reported as 16.6 µM.

Compound `COc1ccc2c(ccn2Cc2ccc(OCc3ccccc3)cc2)c1` has an IC50 greater than 50 µM.

Work on `O=C1/C(=C/c2ccc3c(ccn3Cc3ccc(OCc4ccccc4)cc3)c2)CC[C@@H]2[C@H]3CCCN4CCC[C@H](CN12)[C@@H]34` yielded an IC50 of 7.25 µM.

Work on `Cc1ccc(COc2ccc(Cn3cc(/C=C4\CC[C@@H]5[C@H]6CCCN7CCC[C@H](CN5C4=O)[C@@H]67)c4ccccc43)cc2)cc1` yielded an IC50 of 5.32 µM.

In the case of `O=C1/C(=C/c2cn(Cc3ccc4ccccc4c3)c3ccccc23)CC[C@@H]2[C@H]3CCCN4CCC[C@H](CN12)[C@@H]34`, the IC50 is reported as 12.8 µM.

`O=C1/C(=C/c2cn(Cc3c(Cl)cccc3Cl)c3ccccc23)CC[C@@H]2[C@H]3CCCN4CCC[C@H](CN12)[C@@H]34` gave an IC50 of 9.78 µM.

In the case of `O=C1/C(=C/c2cccn2Cc2ccccc2Br)CC[C@@H]2[C@H]3CCCN4CCC[C@H](CN12)[C@@H]34`, the IC50 is reported as 13.5 µM.

Work on `O=C1/C(=C/c2cn(Cc3ccc(OCc4ccccc4)cc3)c3ccccc23)CC[C@@H]2[C@H]3CCCN4CCC[C@H](CN12)[C@@H]34` yielded an IC50 of 3.08 µM.

Work on `O=C1/C(=C/c2cccn2Cc2ccc(F)cc2)CC[C@@H]2[C@H]3CCCN4CCC[C@H](CN12)[C@@H]34` yielded an IC50 of 29.4 µM.

Work on `Cc1cc(C)cc(Cn2cc(/C=C3\CC[C@@H]4[C@H]5CCCN6CCC[C@H](CN4C3=O)[C@@H]56)c3ccccc32)c1` yielded an IC50 of 4.56 µM.

With `Cc1ccccc1Cn1cc(/C=C2\CC[C@@H]3[C@H]4CCCN5CCC[C@H](CN3C2=O)[C@@H]45)c2ccccc21` the IC50 was 16.3 µM.

For `COc1cc(Cn2cccc2/C=C2\CC[C@@H]3[C@H]4CCCN5CCC[C@H](CN3C2=O)[C@@H]45)cc(OC)c1`, the IC50 was 21.2 µM.

`O=C1/C(=C/c2cccn2Cc2ccc3ccccc3c2)CC[C@@H]2[C@H]3CCCN4CCC[C@H](CN12)[C@@H]34` showed an IC50 of 16.1 µM.

`c1ccc(COc2ccc(Cn3ccc4ccccc43)cc2)cc1` showed an IC50 greater than 50 µM.

`O=C1/C(=C/c2cccn2Cc2ccc(OC(F)(F)F)cc2)CC[C@@H]2[C@H]3CCCN4CCC[C@H](CN12)[C@@H]34` gave an IC50 of 26.5 µM.

Work on `O=C1/C(=C/c2cn(Cc3ccc(OCc4ccccc4)cc3)c3cc(Cl)ccc23)CC[C@@H]2[C@H]3CCCN4CCC[C@H](CN12)[C@@H]34` yielded an IC50 of 14.3 µM.

For `CC(C)(C)c1ccc(Cn2cc(/C=C3\CC[C@@H]4[C@H]5CCCN6CCC[C@H](CN4C3=O)[C@@H]56)c3ccccc32)cc1`, the IC50 was 4.57 µM.

`O=C1/C(=C/c2cn(Cc3ccc(OCc4ccc(Br)cc4)cc3)c3ccccc23)CC[C@@H]2[C@H]3CCCN4CCC[C@H](CN12)[C@@H]34` showed an IC50 of 10.1 µM.

In the case of `COc1ccc2c(c1)c(/C=C1\CC[C@@H]3[C@H]4CCCN5CCC[C@H](CN3C1=O)[C@@H]45)cn2Cc1ccc(OCc2ccc(Br)cc2)cc1`, the IC50 is reported as 6.31 µM.

Compound `COc1ccc2c(c1)c(/C=C1\CC[C@@H]3[C@H]4CCCN5CCC[C@H](CN3C1=O)[C@@H]45)cn2Cc1ccc(OCc2ccc(C)cc2)cc1` has an IC50 of 4.18 µM.

With `COc1ccc2c(c1)c(/C=C1\CC[C@@H]3[C@H]4CCCN5CCC[C@H](CN3C1=O)[C@@H]45)cn2Cc1ccc(OCc2ccc(C(C)(C)C)cc2)cc1` the IC50 was 5.86 µM.

`O=C1/C(=C/c2cn(Cc3ccc(OCc4ccc(F)cc4)cc3)c3ccccc23)CC[C@@H]2[C@H]3CCCN4CCC[C@H](CN12)[C@@H]34` was tested, and the IC50 was 4.83 µM.

`O=C1/C(=C/c2cccn2Cc2ccccc2)CC[C@@H]2[C@H]3CCCN4CCC[C@H](CN12)[C@@H]34` showed an IC50 of 10.9 µM.

Work on `COc1cccc(Cn2cccc2/C=C2\CC[C@@H]3[C@H]4CCCN5CCC[C@H](CN3C2=O)[C@@H]45)c1` yielded an IC50 of 17.2 µM.

`O=C1/C(=C/c2cn(Cc3ccc(OCc4ccccc4)cc3)c3ccc(Br)cc23)CC[C@@H]2[C@H]3CCCN4CCC[C@H](CN12)[C@@H]34` gave an IC50 of 3.97 µM.

With `O=C1/C(=C/c2cn(Cc3ccc(OCc4ccccc4)cc3)c3ccccc23)CC[C@@H]2[C@H]3CCCN4CCC[C@@H](CN12)[C@@H]34` the IC50 was 9.96 µM.

With `O=C1/C(=C/c2cn(Cc3ccc(OCc4ccc(Cl)cc4)cc3)c3ccccc23)CC[C@@H]2[C@H]3CCCN4CCC[C@H](CN12)[C@@H]34` the IC50 was 6.17 µM.

For `Cc1ccc(Cn2cc(/C=C3\CC[C@@H]4[C@H]5CCCN6CCC[C@H](CN4C3=O)[C@@H]56)c3ccccc32)cc1`, the IC50 was 9.39 µM.

`Cc1cccc(Cn2cccc2/C=C2\CC[C@@H]3[C@H]4CCCN5CCC[C@H](CN3C2=O)[C@@H]45)c1` showed an IC50 of 18.1 µM.

`COc1ccc2c(c1)c(/C=C1\CC[C@@H]3[C@H]4CCCN5CCC[C@H](CN3C1=O)[C@@H]45)cn2Cc1ccc(OCc2ccc(F)cc2)cc1` was tested, and the IC50 was 3.12 µM.

`Cc1ccc2c(c1)c(/C=C1\CC[C@@H]3[C@H]4CCCN5CCC[C@H](CN3C1=O)[C@@H]45)cn2Cc1ccc(OCc2ccccc2)cc1` was tested, and the IC50 was 7.71 µM.

With `CC(C)(C)c1ccc(COc2ccc(Cn3cc(/C=C4\CC[C@@H]5[C@H]6CCCN7CCC[C@H](CN5C4=O)[C@@H]67)c4ccccc43)cc2)cc1` the IC50 was 6.07 µM.

Compound `COc1ccc(Cn2cccc2/C=C2\CC[C@@H]3[C@H]4CCCN5CCC[C@H](CN3C2=O)[C@@H]45)cc1` has an IC50 of 30.1 µM.

Work on `O=C1/C(=C/c2cccn2Cc2ccc(Br)cc2)CC[C@@H]2[C@H]3CCCN4CCC[C@H](CN12)[C@@H]34` yielded an IC50 of 12.6 µM.

Compound `O=C1/C(=C/c2cn(Cc3ccc(Cl)cc3)c3ccccc23)CC[C@@H]2[C@H]3CCCN4CCC[C@H](CN12)[C@@H]34` has an IC50 of 6.59 µM.

`Cc1cccc(Cn2cc(/C=C3\CC[C@@H]4[C@H]5CCCN6CCC[C@H](CN4C3=O)[C@@H]56)c3ccccc32)c1` showed an IC50 of 8.27 µM.

For `Cc1ccccc1Cn1cccc1/C=C1\CC[C@@H]2[C@H]3CCCN4CCC[C@H](CN2C1=O)[C@@H]34`, the IC50 was 25.3 µM.

Work on `Cc1ccc(Cn2cccc2/C=C2\CC[C@@H]3[C@H]4CCCN5CCC[C@H](CN3C2=O)[C@@H]45)cc1` yielded an IC50 of 17.3 µM.

In the case of `O=C1/C(=C/c2cn(Cc3ccc(Br)cc3)c3ccccc23)CC[C@@H]2[C@H]3CCCN4CCC[C@H](CN12)[C@@H]34`, the IC50 is reported as 5.94 µM.

In the case of `O=C1/C(=C/c2cccn2Cc2ccc(OCc3ccccc3)cc2)CC[C@@H]2[C@H]3CCCN4CCC[C@H](CN12)[C@@H]34`, the IC50 is reported as 7.22 µM.

Work on `CC(C)(C)c1cc(Cn2cccc2/C=C2\CC[C@@H]3[C@H]4CCCN5CCC[C@H](CN3C2=O)[C@@H]45)cc(C(C)(C)C)c1` yielded an IC50 of 18.1 µM.

Compound `O=C1/C(=C/c2cccc3c2ccn3Cc2ccc(OCc3ccccc3)cc2)CC[C@@H]2[C@H]3CCCN4CCC[C@H](CN12)[C@@H]34` has an IC50 of 15.2 µM.

`O=C1/C(=C/c2cccn2Cc2ccccc2Cl)CC[C@@H]2[C@H]3CCCN4CCC[C@H](CN12)[C@@H]34` was tested, and the IC50 was 17.4 µM.

`O=C1/C(=C/c2cn(Cc3ccccc3)c3ccccc23)CC[C@@H]2[C@H]3CCCN4CCC[C@H](CN12)[C@@H]34` gave an IC50 of 6.95 µM.

`COc1cc(Cn2cc(/C=C3\CC[C@@H]4[C@H]5CCCN6CCC[C@H](CN4C3=O)[C@@H]56)c3ccccc32)cc(OC)c1` gave an IC50 of 6.88 µM.

Work on `COc1cccc(Cn2cc(/C=C3\CC[C@@H]4[C@H]5CCCN6CCC[C@H](CN4C3=O)[C@@H]56)c3ccccc32)c1` yielded an IC50 of 8.14 µM.

Work on `CC(C)(C)c1ccc(Cn2cccc2/C=C2\CC[C@@H]3[C@H]4CCCN5CCC[C@H](CN3C2=O)[C@@H]45)cc1` yielded an IC50 of 13.6 µM.

`COc1ccc(Br)c(Cn2cc(/C=C3\CC[C@@H]4[C@H]5CCCN6CCC[C@H](CN4C3=O)[C@@H]56)c3ccccc32)c1` showed an IC50 of 4.16 µM.

For `COc1ccc(Cn2cc(/C=C3\CC[C@@H]4[C@H]5CCCN6CCC[C@H](CN4C3=O)[C@@H]56)c3ccccc32)cc1`, the IC50 was 8.23 µM.

In the case of `Cn1cccc1/C=C1\CC[C@@H]2[C@H]3CCCN4CCC[C@H](CN2C1=O)[C@@H]34`, the IC50 is reported as greater than 100 µM.

In the case of `O=C1/C(=C/c2cn(Cc3ccccc3Br)c3ccccc23)CC[C@@H]2[C@H]3CCCN4CCC[C@H](CN12)[C@@H]34`, the IC50 is reported as 15.4 µM.

With `Cc1cc(C)cc(Cn2cccc2/C=C2\CC[C@@H]3[C@H]4CCCN5CCC[C@H](CN3C2=O)[C@@H]45)c1` the IC50 was 14.8 µM.

Work on `COc1ccc2c(c1)c(/C=C1\CC[C@@H]3[C@H]4CCCN5CCC[C@H](CN3C1=O)[C@@H]45)cn2Cc1ccc(OCc2ccc(Cl)cc2)cc1` yielded an IC50 of 3.97 µM.

In the case of `O=C1/C(=C/c2cn(Cc3ccc(OC(F)(F)F)cc3)c3ccccc23)CC[C@@H]2[C@H]3CCCN4CCC[C@H](CN12)[C@@H]34`, the IC50 is reported as 8.73 µM.

In the case of `COc1ccc2c(c1)c(/C=C1\CC[C@@H]3[C@H]4CCCN5CCC[C@H](CN3C1=O)[C@@H]45)cn2Cc1ccc(OCc2ccc(OC(F)(F)F)cc2)cc1`, the IC50 is reported as 5.72 µM.

Compound `O=C1/C(=C/c2cn(Cc3cccc(Br)c3)c3ccccc23)CC[C@@H]2[C@H]3CCCN4CCC[C@H](CN12)[C@@H]34` has an IC50 of 8.62 µM.

Compound `O=C1/C(=C/c2cn(Cc3ccccc3Cl)c3ccccc23)CC[C@@H]2[C@H]3CCCN4CCC[C@H](CN12)[C@@H]34` has an IC50 of 9.05 µM.
